Series [1] is described as follows: Inhibition of His-6-tagged HIV-1 integrase-recombinant flag-tagged LEDGF/p75 (unknown origin) interaction after 1hr by AlphaScreen assay. Put shortly: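 AlphaScreen. Ni-chelate acceptor and anti-flag donor beads were added (20 µg/ml each final), then incubated 1 h at 30 °C in low light. Acceptor-bead light emission was read.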
For orientation: In Alpha technology, singlet oxygen from a donor bead excites a nearby acceptor bead.

Series [2] can be described thus: Inhibition of His-6-tagged HIV-1 integrase-recombinant flag-tagged LEDGF/p75 (unknown origin) interaction at 100 uM after 1hr by AlphaScreen assay.
The nature of series [3]: Selectivity index, ratio of CC50 for human MT4 cells to EC50 for HIV-1 3B. It is filed as toxicity, cell-based. Conditions: read-out: Ratio CC50/EC50. Put shortly: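 Ratio CC50/EC50. CC50 comes from the MTT viability assay on uninfected MT-4 cells. EC50 comes from the MTT protection assay on MT-4 cells infected with HIV(IIIB).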
A short description of series [4]: Cytotoxicity against human MT4 cells assessed as cell viability by MTT assay. It is filed as cell-based. Put shortly:
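Uninfected MT-4 lymphocytes exposed to fivefold serial compound dilutions, run in parallel with the antiviral test. Viability read by MTT reduction to formazan by mitochondrial dehydrogenase, measured spectrophotometrically. CC50 = concentration lowering MT-4 viability by 50%.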

Series [5] relates to Human immunodeficiency virus 1. Kind of series: Antiviral activity against HIV-1 3B infected in MT4 cells assessed as inhibition of virus-induced cytopathic effect by MTT assay. In kind it is functional, organism-based. Conditions: Human immunodeficiency virus 1, 3B. In a few lines: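 MT-4 lymphocytes infected with 100–300 CCID50 of HIV(IIIB) stock (CCID50 titrated on MT-4 cells), with fivefold serial compound dilutions. Protection against virus-induced cytopathic effect read by MTT reduction to formazan, measured spectrophotometrically. EC50 = concentration giving 50% protection against CPE.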
In general terms: Cytopathic effects are the visible damage that an infection or toxin causes in cultured cells.

Series [6] deals with Human immunodeficiency virus type 1 integrase (Human immunodeficiency virus 1, UniProt Q7ZJM1). The experiment in a line: Inhibition of HIV-1 integrase strand transfer activity using 3'-end biotin labelled oligonucleotide/5'-end digoxigenin labelled oligonucleotide as substrate after 1 hr by ELISA. Put shortly: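 ELISA strand-transfer assay. Integrase (diluted in 750 mM NaCl, 10 mM Tris pH 7.6, 10% glycerol, 1 mM β-mercaptoethanol; 1.6 µM) was mixed with annealed oligonucleotides (7 nM): a 3'-biotin strand plus a 5'-digoxigenin strand lacking 3'-terminal GT. Buffer contained MgCl2, DTT, HEPES pH 7.5, 5% PEG and 15% DMSO. Incubation 1 h at 37 °C, NaOH denaturation, detection on avidin-coated plates.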

Molecules are shown by their SMILES. The source made the active and inactive calls. The rule behind the calls is not given here.

The term IC50 denotes the concentration that inhibits the measured activity by half. As a reminder, the inhibition is the relative decrease from the control value, in per cent. For orientation: CC50 means the concentration giving 50% cytotoxicity. Usually EC50 stands for the concentration that produces a half-maximal response.

Human immunodeficiency virus type 1 integrase, sequence (Q7ZJM1 whole entry): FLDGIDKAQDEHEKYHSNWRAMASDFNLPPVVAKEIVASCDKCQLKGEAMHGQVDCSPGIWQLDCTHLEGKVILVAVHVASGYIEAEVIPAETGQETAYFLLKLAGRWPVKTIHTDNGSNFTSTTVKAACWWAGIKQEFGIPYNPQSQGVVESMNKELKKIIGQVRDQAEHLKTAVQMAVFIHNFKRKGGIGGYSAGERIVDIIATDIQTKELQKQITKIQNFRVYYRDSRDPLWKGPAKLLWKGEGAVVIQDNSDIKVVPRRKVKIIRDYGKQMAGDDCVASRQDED

Turning to `O=C(O)/C(O)=C/C(=O)c1cn(Cc2ccc(-c3ccccc3)cc2)c2ccc(F)cc12`, the IC50 in series [1] came out at 8.1 µM. Further, in series [2], the inhibition was found to be 72%.
`Cc1cc(C)cc(Cn2cc(C(=O)C3=C(O)C(=O)OC3)c3cc(F)ccc32)c1`: the half-maximal inhibitory concentration (IC50) in series [1] was found to be 20.3 µM. Moreover, the inhibition in series [2] came out at 73%.
On to `CC(C)(C)c1ccc(Cn2cc(C(=O)C3=C(O)C(=O)OC3)c3cc(Cl)ccc32)cc1`, for which the IC50 in series [1] is 52.5 µM. Besides, in series [3], the selectivity ratio was found to be 2. Also, the inhibition in series [2] was 83%. Also, the CC50 in series [4] turned out to be 53 µM. Further, the concentration for a half-maximal effect (EC50) in series [5] worked out at 23.4 µM.
As to `Cc1cc(C)c(Cn2cc(C(=O)C3=C(O)C(=O)OC3)c3cc(F)ccc32)c(C)c1`, the IC50 in series [1] turned out to be 5.6 µM. The selectivity ratio in series [3] came out at 2. In addition, the inhibition in series [2] was 81%. Also, the CC50 in series [4] came out at 107 µM. In series [5], the EC50 stood at 49 µM.
On to `COc1ccc2c(c1)c(C(=O)/C=C(\O)C(=O)O)cn2Cc1c(C)cc(C)cc1C`, for which the results for the IC50 in series [1] and in series [6] were 33.1 µM and 0.42 µM, respectively. Besides, the selectivity ratio in series [3] came to 8. Moreover, the inhibition in series [2] amounted to 72%. Also, in series [4], the CC50 worked out at 23.5 µM. Further, the half-maximal effective concentration (EC50) in series [5] is 3.23 µM.
As to `COc1cccc2c1c(C(=O)/C=C(\O)C(=O)O)cn2Cc1ccc(F)cc1`, in series [1], the half-maximal inhibitory concentration (IC50) turned out to be 36.2 µM. Also, the selectivity ratio in series [3] is 70.
Consider `O=C(O)/C(O)=C/C(=O)c1cn(Cc2ccc(-c3ccccc3)cc2)c2ccc(Cl)cc12`, for which the inhibition in series [2] came to 31%.
On to `Cc1cc(C)cc(Cn2cc(C(=O)/C=C(\O)C(=O)O)c3cc(F)ccc32)c1`, for which, in series [2], the inhibition was 26%.
For the molecule `COc1ccc2c(c1)c(C(=O)C1=C(O)C(=O)OC1)cn2Cc1cc(C)cc(C)c1`, in series [2], the inhibition amounted to 66%.
Consider `O=C1OCC(C(=O)c2cn(Cc3ccc(C(F)(F)F)cc3)c3ccc(F)cc23)=C1O`, for which, in series [1], the concentration for half-maximal inhibition (IC50) was 12.2 µM. The inhibition in series [2] amounted to 65%.
Consider `COc1ccc2c(c1)c(C(=O)/C=C(\O)C(=O)O)cn2Cc1cc(C)cc(C)c1`, for which the results for the IC50 in series [1] and in series [6] were 53.9 µM and 1.09 µM, respectively. Further, the selectivity ratio in series [3] was 23. Moreover, the inhibition in series [2] amounted to 89%. In series [4], the CC50 came to 51 µM. The EC50 in series [5] was 2.24 µM.
Take `COc1ccc2c(c1)c(C(=O)/C=C(\O)C(=O)O)cn2Cc1ccc(C(F)(F)F)cc1C(F)(F)F`: the inhibition in series [2] came to 33%.
With `O=C1OCC(C(=O)c2cn(Cc3ccc(C(F)(F)F)cc3)c3ccc(Cl)cc23)=C1O`, the concentration for half-maximal inhibition (IC50) in series [1] came out at 12.3 µM. The inhibition in series [2] worked out at 92%.
`Cc1cc(C)c(Cn2cc(C(=O)C3=C(O)C(=O)OC3)c3cc(Cl)ccc32)c(C)c1`: in series [1], the half-inhibitory concentration (IC50) turned out to be 23.6 µM. Further, the selectivity ratio in series [3] amounted to 2. Besides, the inhibition in series [2] was found to be 85%. Moreover, in series [4], the CC50 turned out to be 40.5 µM. In addition, the EC50 in series [5] stood at 19.8 µM.
Turning to `Cc1cc(C)cc(Cn2cc(C(=O)/C=C(\O)C(=O)O)c3cc(Cl)ccc32)c1`, in series [3], the selectivity ratio is more than 2. For the same molecule, the inhibition result in series [2] was “inactive”. Besides, the cytotoxic concentration (CC50) in series [4] is more than 125 µM. Further, in series [5], the EC50 turned out to be 56.1 µM.
Take `O=C(O)/C(O)=C/C(=O)c1cn(Cc2ccc(C(F)(F)F)cc2C(F)(F)F)c2ccc(Cl)cc12`: the IC50 in series [1] is 3.8 µM. In addition, the inhibition in series [2] was 80%.
Take `O=C1OCC(C(=O)c2cn(Cc3ccc(C(F)(F)F)cc3C(F)(F)F)c3ccc(F)cc23)=C1O`: the inhibition in series [2] turned out to be 37%.
On to `Cc1cc(C)cc(Cn2cc(C(=O)/C=C(\O)C(=O)O)c3c(O)cccc32)c1`, for which, in series [1], the concentration for half-maximal inhibition (IC50) is 3.5 µM. For the same molecule, in series [3], the selectivity ratio was found to be 10. Moreover, the CC50 in series [4] was 44 µM. In series [5], the EC50 was found to be 4.63 µM.
For the molecule `COc1ccc2c(c1)c(C(=O)/C=C(\O)C(=O)O)cn2Cc1ccc(C(C)(C)C)cc1`, the half-inhibitory concentration (IC50) in series [1] was determined as 91.7 µM. Moreover, in series [2], the inhibition is 65%.
The matching figures for `O=C1OCC(C(=O)c2cn(Cc3ccc(-c4ccccc4)cc3)c3ccc(Cl)cc23)=C1O`: 21.8 µM and 80%.
For `COc1ccc2c(c1)c(C(=O)/C=C(\O)C(=O)O)cn2Cc1ccc(C(F)(F)F)cc1`, the inhibition in series [2] was 40%.
On to `O=C1OCC(C(=O)c2cn(Cc3ccc(C(F)(F)F)cc3C(F)(F)F)c3ccc(Cl)cc23)=C1O`, for which the IC50 in series [1] worked out at 21.5 µM. Further, in series [2], the inhibition was 86%.
Turning to `O=C(O)/C(O)=C/C(=O)c1cn(Cc2ccc(C(F)(F)F)cc2)c2ccc(F)cc12`, the IC50 was determined as 17.8 µM in series [1] and 1.55 µM in series [6]. For the same molecule, the selectivity ratio in series [3] stood at 2. Also, the inhibition in series [2] came out at 77%. In addition, in series [4], the 50% cytotoxic concentration (CC50) worked out at 15 µM. Further, the EC50 in series [5] is 7.83 µM.
As for `O=C1OCC(C(=O)c2cn(Cc3ccc(-c4ccccc4)cc3)c3ccc(F)cc23)=C1O`, the half-inhibitory concentration (IC50) in series [1] is 15.8 µM. Moreover, the inhibition in series [2] turned out to be 89%.
With `O=C(O)/C(O)=C/C(=O)c1cn(Cc2ccc(C(F)(F)F)cc2C(F)(F)F)c2ccc(F)cc12`, in series [2], the inhibition result is “inactive”.
In the case of `COc1ccc2c(c1)c(C(=O)C1=C(O)C(=O)OC1)cn2Cc1ccc(C(F)(F)F)cc1`, the half-maximal inhibitory concentration (IC50) in series [1] was determined as 52.2 µM. In addition, the inhibition in series [2] is 65%.
The matching figures for `COc1ccc2c(c1)c(C(=O)C1=C(O)C(=O)OC1)cn2Cc1ccc(C(C)(C)C)cc1`: 17.1 µM and 93%.
In the case of `COc1ccc2c(c1)c(C(=O)C1=C(O)C(=O)OC1)cn2Cc1ccc(C(F)(F)F)cc1C(F)(F)F`, in series [1], the half-inhibitory concentration (IC50) was 39.5 µM. For the same molecule, the inhibition in series [2] amounted to 61%.
The matching figures for `COc1ccc2c(c1)c(C(=O)C1=C(O)C(=O)OC1)cn2Cc1c(C)cc(C)cc1C`: 33.2 µM and 82%.
With `Cc1cc(C)cc(Cn2cc(C(=O)C3=C(O)C(=O)OC3)c3cc(Cl)ccc32)c1`, the 50% inhibitory concentration (IC50) in series [1] worked out at 23.1 µM. For the same molecule, the selectivity ratio in series [3] came out at 3. Also, the inhibition in series [2] worked out at 96%. Besides, in series [4], the CC50 came out at 53.5 µM. Also, the EC50 in series [5] was found to be 16.9 µM.
Consider `CC(C)(C)c1ccc(Cn2cc(C(=O)C3=C(O)C(=O)OC3)c3cc(F)ccc32)cc1`, for which the 50% inhibitory concentration (IC50) in series [1] stood at 36.2 µM. In addition, in series [2], the inhibition is 96%.
In the case of `COc1ccc2c(c1)c(C(=O)C1=C(O)C(=O)OC1)cn2Cc1ccc(-c2ccccc2)cc1`, in series [2], the inhibition was 51%.
Consider `Cc1cc(C)c(Cn2cc(C(=O)/C=C(\O)C(=O)O)c3cc(Cl)ccc32)c(C)c1`, for which, in series [1], the 50% inhibitory concentration (IC50) was more than 100 µM. Also, the inhibition in series [2] was 59%.
In the case of `CC(C)(C)c1ccc(Cn2cc(C(=O)/C=C(\O)C(=O)O)c3cc(F)ccc32)cc1`, the inhibition in series [2] amounted to 33%.
For the molecule `O=C(O)/C(O)=C/C(=O)c1cn(Cc2ccc(C(F)(F)F)cc2)c2ccc(Cl)cc12`, the IC50 in series [1] came to 32.9 µM; in series [6], 0.26 µM. Besides, the selectivity ratio in series [3] worked out at 5. Also, the inhibition in series [2] was determined as 80%. Moreover, in series [4], the CC50 came to 23 µM. For the same molecule, in series [5], the concentration for a half-maximal effect (EC50) was found to be 5.09 µM.
With `Cc1cc(C)c(Cn2cc(C(=O)/C=C(\O)C(=O)O)c3cc(F)ccc32)c(C)c1`, the results for the concentration for half-maximal inhibition (IC50) in series [1] and in series [6] were 15.2 µM and 2.51 µM, respectively. For the same molecule, the selectivity ratio in series [3] was 21. For the same molecule, the inhibition in series [2] turned out to be 71%. In series [4], the CC50 was 104 µM. The EC50 in series [5] was 5.14 µM.
As for `COc1ccc2c(c1)c(C(=O)/C=C(\O)C(=O)O)cn2Cc1ccc(-c2ccccc2)cc1`, the 50% inhibitory concentration (IC50) in series [1] was more than 100 µM. Also, the inhibition in series [2] was determined as 59%.
As to `CC(C)(C)c1ccc(Cn2cc(C(=O)/C=C(\O)C(=O)O)c3cc(Cl)ccc32)cc1`, the IC50 in series [1] was 10 µM. Also, in series [2], the inhibition stood at 88%.
